Experimental data published in publication PMC7157925 (Steroids, 2003).

Key:
HSV-2 = assay: Virucidal assay; design: species or system herpes simplex virus type 2; conditions: HSV-2 suspension incubated with compound 1 h at 37 °C
Outline: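 HSV-2 strain G suspension (4×10^5 PFU) mixed with an equal volume of maintenance medium (MEM, 1.5% bovine serum), with or without various concentrations of test compound, 1 h at 37 °C. Samples then diluted in cold maintenance medium, and residual infectivity titrated by plaque formation on Vero cells. Compound stock 10 mg/ml in DMSO, filter-sterilized. VC50 is the concentration inactivating virions by 50%.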

HSV-2 strain G = assay: Antiviral assay, reduction of virus plaque formation in Vero cells; type: cell-based, herpes simplex virus type 2; conditions: at a concentration up to 50 μg/ml
[1] = system: endothelin-converting enzyme; conditions: ref [20]; cited from earlier work

Row | Compound | VC50, concentration required to inactivate virus by 50%±S.D. (HSV-2) | Activity against HSV-2 (HSV-2 strain G) | Activity in the endothelin-converting enzyme assay [1]
1 | CC(C)CCC[C@@H](C)[C@H]1CC[C@H]2[C@@H]3CC[C@H]4C[C@H](O)[C@@H](O)C[C@]4(C)[C@H]3CC[C@]12C [Compound 5, 2β,3α-Dihydroxy-5α-cholestane] | > 100 µg/mL | not active | –
2 | C=CCCC[C@@H](C)[C@H]1CC[C@H]2[C@@H]3CC[C@H]4C[C@H](OS(=O)(=O)O)[C@@H](OS(=O)(=O)O)C[C@]4(C)[C@H]3CC[C@]12C [Compound 19, Halistanol disulfate B] | – | – | active
